From PubChem
Rows were chosen to be rich in hits. Some 2.6% of all compounds tested hit in one or more screens of this group.
MC4R antagonist – MC4R antagonists of cAMP signaling, primary screen, cell-based, TR-FRET, antagonist arm of biased-ligand search; MC4R-expressing cells, MTII-stimulated cAMP, LANCE TR-FRET; Melanocortin receptor 4 (Homo sapiens), P32245; 360,000 tested, 0.48% active; inhibition, % at 6.5 µM; AID 540295, 2011;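 active = inhibition above its plate's cutoff, the mean of tested wells on that plate plus 3 SD, cut at about 29% in these data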
Target sequence (P32245 whole entry, looked up): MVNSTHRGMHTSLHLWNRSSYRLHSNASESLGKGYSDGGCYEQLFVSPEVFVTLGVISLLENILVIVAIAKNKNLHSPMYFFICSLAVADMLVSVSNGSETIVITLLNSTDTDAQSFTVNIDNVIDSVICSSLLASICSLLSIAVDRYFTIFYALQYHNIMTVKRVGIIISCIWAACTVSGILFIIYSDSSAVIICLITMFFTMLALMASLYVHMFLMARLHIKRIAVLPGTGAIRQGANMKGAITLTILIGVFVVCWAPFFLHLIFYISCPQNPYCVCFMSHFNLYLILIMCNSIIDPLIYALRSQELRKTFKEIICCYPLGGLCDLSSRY
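material = U2OS cells stably expressing human melanocortin 4 receptor (MC4R) | also added = Melanotan II challenge | dosing = single nominal compound dose of 6.5 µM | detection = TR-FRET with Eu-cAMP and labeled anti-cAMP, 671 nm | replication = singlicate | timing = compound 30 min, challenge 1 h, detection 1 h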
EP2 modulator – EP2 receptor modulators, cAMP readout, primary screen, cell-based, HTRF cAMP, PGE2 stimulation. 260,000 tested, 0.83% active. AID 940, 2007. EP2-expressing cells, cAMP HTRF FRET, PGE2 co-stimulation. induction, % at 25 µM;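 active = compounds whose cAMP rise, as percent of the full-agonist control response, exceeds 60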;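 also: rat C6 glioma line stably carrying human EP2 under a CMV promoter; the protocol text gives 20 µM as final concentration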
Target sequence (P43116 whole entry, looked up): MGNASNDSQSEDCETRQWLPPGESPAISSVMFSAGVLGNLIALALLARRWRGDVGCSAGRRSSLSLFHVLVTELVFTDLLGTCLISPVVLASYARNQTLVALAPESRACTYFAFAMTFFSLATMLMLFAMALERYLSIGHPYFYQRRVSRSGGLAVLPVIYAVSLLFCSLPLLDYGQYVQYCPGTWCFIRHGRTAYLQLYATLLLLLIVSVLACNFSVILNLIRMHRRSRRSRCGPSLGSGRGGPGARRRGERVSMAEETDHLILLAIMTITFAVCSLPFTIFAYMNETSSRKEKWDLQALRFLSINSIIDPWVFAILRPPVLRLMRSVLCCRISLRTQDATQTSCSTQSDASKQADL
MC4R ag barr – MC4R agonists recruiting beta-arrestin, primary screen, cell-based, luminescence, agonist arm of biased-ligand search. U2OS MC4R beta-arrestin complementation; percent of melanotan II response, DMSO zero. 360,000 tested, 0.98% active. activation, % at 8.9 µM;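 active = activation above a per-plate cutoff, the mean activation of sample wells on that plate plus 3 SD, cut at about 8% in these data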
EP2 antag – human EP2 receptor antagonists, primary screen, TR-FRET cAMP, C6 glioma cells. AID 1422, 2008. C6 glioma cells expressing human EP2; cells stimulated with saturating PGE2. 260,000 tested, 0.52% active. inhibition, % at 25 µM;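 active = percent inhibition above 40 after rounding to a whole number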;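 also: rat C6 glioma host cells with rolipram phosphodiesterase inhibitor present; the protocol text gives 20 µM as final concentration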
T cell modulator – modulators of CD8 T cell-vesicle binding, primary screen, mouse 2C CD8+ T cells, flow cytometry | 330,000 tested, 0.068% active | response (vesicle binding), % at 7 µM | 2C CD8+ T cell-vesicle binding; hits give low values;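 active = response, share of CD8 T cells binding vesicles, and their 90th percentile fluorescence all below set limits, cut at about 80% in these data, passing the limit was not always enough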;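 also: values below 100% mean blocked vesicle binding to the CD8+ T cells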
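Read-out – percent CD8+ FL2 mean versus row control · System – murine 2C transgenic CD8+ T lymphocytes · Times – 1.5 h cell–vesicle binding at 37 °C, then 20 min icy labelling · Control set – naked vesicles low, QL9 vesicles with vehicle high · Detection – cytometric PE anti-B7-1 and Alexa647 anti-CD8 signals after 1% paraformaldehyde fixation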
Exocytosis inh – LAMP-1 surface exposure blockers, TALL-104 cells – cell-based, flow cytometry, MLPCN library, primary screen | TALL-104 LAMP-1 surface exposure; cells stimulated with thapsigargin and PMA | inhibition, % at 10 µM | 360,000 tested, 0.66% active;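 active = inhibition above about 55%, limit read from the data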
EP2 cAMP induct – cAMP induction in EP2, EP4, beta2-AR and parental cells, confirmation, counter-screen for EP2 modulator project, cell-based, five parallel assays, C6 glioma, HEK293. shares compounds with EP2 modulator. cAMP HTRF induction; plus low (about EC15) PGE2 agonist. calls only at 20 µM (by protocol). 1,300 tested, 47% active;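 active = cAMP induction above 50% in the main assay while under 30% in all four parallel counter assays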;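 also: rat C6 glioma cells stably expressing human EP2 receptor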
Large screens that a line does not name were inactive (follow-up assays come after a bar, where shown); ! = a repeat was not active.

O=c1[nH]c2ccc(Br)cc2c(-c2ccccc2)c1N1CCOCC1	EP2 modulator 78 (no result: EP2 antag) | EP2 cAMP induct inactive
CCCn1c(/C=C/C2=CCN(C)CC2)nc2ccccc21	none (no result: MC4R antagonist, MC4R ag barr, T cell modulator, Exocytosis inh)
COCCn1c(SCC(=O)Nc2ccccc2)nc2c1c(=O)[nH]c(=O)n2C	none
COC(=O)c1ccc(N2NC(=O)/C(=C/c3cc(OC)c(O)c(OC)c3)C2=O)cc1	none
CCCCc1n[nH]c(=S)n1Cc1ccc(Cl)cc1	none | EP2 cAMP induct inactive
CN(C)Cc1c(O)ccc2ccccc12	none
CCOP(=O)(c1ccccc1)c1nc(-c2ccccc2Cl)oc1N1CCCCC1 (configuration not stated)	EP2 modulator 71 | EP2 cAMP induct active
COc1ccc(C)cc1NC(=O)C1CC(=O)OC12CCCCC2 (configuration not stated)	EP2 modulator 65 | EP2 cAMP induct inactive
CCOC(=O)c1c(NC(=O)Cc2cccs2)sc(C)c1C	EP2 modulator 62.2 | EP2 cAMP induct inactive
CCNc1c(NS(=O)(=O)c2ccc(Br)s2)c(=O)oc2ccccc12	none (no result: EP2 modulator, EP2 antag)
Clc1ccc(-c2ccc(/C=N/Nc3cc(N4CCOCC4)nc(N4CCOCC4)n3)o2)cc1	EP2 modulator 108, Exocytosis inh 83 | EP2 cAMP induct active
Cc1cccc(NC(=O)c2ccc(S(=O)(=O)N3CCOCC3)cc2)c1C	none (no result: EP2 modulator, EP2 antag)
CCOC(=O)c1c(CC(C)C)csc1NC(=O)CCl	EP2 modulator 74.2 (no result: EP2 antag) | EP2 cAMP induct inactive
COc1ccc(-c2nn3c(-c4ccccc4)nnc3s2)cc1	EP2 modulator 81 | EP2 cAMP induct active
CCCC(=O)NC(=S)Nc1cccc(NC(=O)c2ccccc2)c1	none
Cc1cc(Cl)ccc1OCc1nnc(-c2ccccc2C)o1	none (no result: EP2 modulator, EP2 antag, T cell modulator)
COc1ccc(-c2cc(C(F)(F)F)nc(N3CCCCC3)n2)cc1OC	none | EP2 cAMP induct active
COc1ccc2cc(CN(Cc3ccco3)C(c3nnnn3C3CCCCC3)C(C)C)c(=O)[nH]c2c1 (configuration not stated)	EP2 modulator 65.7 | EP2 cAMP induct active
CCOC(=O)c1c(NC(=S)N2CCN(C)CC2)sc2c1CCN(C(=O)OCC)C2	none
OCC1OC(n2cnc3c(NC4CCCCC4)ncnc32)C(O)C1O (configuration not stated)	none
N#Cc1sc2nc(C3CC3)cc(-c3ccccc3)c2c1N	EP2 modulator 83 | EP2 cAMP induct active
O=C(O)CCCNc1n[nH]c(=O)[nH]c1=O	none
S=c1[nH]nc(C2CCCCC2)n1Cc1ccccc1	none | EP2 cAMP induct inactive
CCCCC(=O)C1CCN(Cc2ccccc2)CC1	EP2 modulator 105.9 | EP2 cAMP induct inactive
CCOC(=O)C1=C(CC)Nc2ccccc2N=C1NC(=O)c1oc2ccccc2c1C	EP2 modulator 68.5 | EP2 cAMP induct inactive
CC(C)CNC(=O)C(=O)NNC(=O)c1ccco1	none | EP2 cAMP induct inactive
NC(=O)c1sc2nc(N3CCOCC3)c3c(c2c1N)CCCC3	none
Cc1nc2c3cc(F)ccc3n(Cc3ccccc3)c2s1	EP2 modulator 72 | EP2 cAMP induct active
O=C(Nc1cc(C(F)(F)F)ccc1-n1cncn1)c1ccc(-c2ccccc2)cc1	EP2 modulator 66 | EP2 cAMP induct active
Nc1cccc(OCc2nc(N)nc(N)c2-c2ccc(Cl)cc2)c1	none (no result: MC4R antagonist, MC4R ag barr, T cell modulator, Exocytosis inh) | EP2 cAMP induct inactive
CC(=O)O[C@H]1CC[C@@]2(C)C(=CC[C@@H]3[C@H]4CC[C@@H]([C@H](C)C(=O)O)[C@]4(C)CC[C@H]32)C1	none (no result: MC4R antagonist, MC4R ag barr, T cell modulator, Exocytosis inh)
CCC(=O)NC(c1ccccc1)c1nc2ccccc2[nH]1 (configuration not stated)	none
CCOC(=O)c1c(NC(=O)CN(CC)CC)sc2c1CCN(C(=O)OCC)C2	EP2 modulator 71.6 | EP2 cAMP induct active
COC(=O)c1c(NC(=O)Cc2cccs2)sc2c1CCC(C)C2 (configuration not stated)	none | EP2 cAMP induct inactive
Cc1c(OCc2ccccc2)c(=O)ccn1Cc1ccc(Cl)cc1	EP2 modulator 67.1 | EP2 cAMP induct inactive
CC(C)(C)C1CCc2onc(C(=O)Nc3cnn(Cc4ccc(F)cc4)c3)c2C1 (configuration not stated)	none
COc1cc2ccccc2cc1C(=O)NC(=S)Nc1cc(C(=O)O)ccc1C	EP2 modulator 100 (no result: T cell modulator) | EP2 cAMP induct active
CCOC(=O)Cn1c(=S)[nH]c2c(oc3ccc(Cl)cc32)c1=O	EP2 modulator 98 | EP2 cAMP induct inactive
COC(=O)c1ccc(-c2ccc(CNCC(O)c3ccccc3)o2)cc1 (configuration not stated)	none
Cc1cc2nc(-c3ccc(SCC(=O)N4CCOCC4)nc3)[nH]c2cc1C	none
CCCc1nn(CC(=O)N2C(C)CCCC2C)c(=O)c2cc3ccsc3n12 (configuration not stated)	none (no result: MC4R antagonist, MC4R ag barr, EP2 antag, T cell modulator, Exocytosis inh)
Cc1ccc(C(C)C)c(OCCn2c(=O)oc3ccccc32)c1	EP2 modulator 61.0 | EP2 cAMP induct inactive
CCOC(=O)c1ccc(-n2c(C)ccc2C)cc1	none
Cc1cccc(C)c1NC(=O)CSc1nnc(Cn2nnc(-c3ccccc3)n2)n1-c1ccccc1	EP2 modulator 73.8 | EP2 cAMP induct inactive
COC(=O)C1=C(C)N(Cc2ccccc2)C(=NCc2ccc(OC)cc2)N[C@H]1c1cccc(F)c1	none (no result: EP2 modulator, EP2 antag)
CCOc1ccccc1NC(=O)Cn1cnc2c(cnn2-c2ccc(C)c(C)c2)c1=O	none
CCCCCCn1c(SCC(C)C)nc2c1c(=O)[nH]c(=O)n2C	EP2 modulator 67 | EP2 cAMP induct inactive
O=C(Nc1cc(N2CCCCC2)ncn1)c1ccccc1	none
